# Test results reported in ChEMBL document CHEMBL3227966, “Synthesis and antitumor and antiviral activities of 1-beta-D-arabinofuranosyl-2-amino-1,4(2H)-iminopyrimidine and its derivatives” (1979).
# Activity calls are given as the source filed them. No cut-off for these calls is given here.
# System: Human alphaherpesvirus 1
# Assay: Antiviral activity against Herpes simplex virus type 1 infected in Swiss albino mouse assessed as increase in mouse survival at 0.14 mg/kg, ic single dose after 6 hrs of infection relative to control
# Type: functional
# Details: Human alphaherpesvirus 1, 6 h
# Summary of the method: (§1)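 Swiss albino mice, six per group, were infected intracerebrally with HSV-1 at about 10 LD50. Six hours later each received a single ic drug injection in Hank's balanced salt solution. Controls received the same volume of Hank's solution alone. Efficacy was the increase in number of survivors versus controls.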
row,SMILES,survival at 0.14 mg/kg
1,Nc1ccn([C@@H]2O[C@H](CO)[C@@H](O)[C@@H]2O)c(=O)n1 [CYTARABINE],40%
2,N=c1ccn([C@@H]2O[C@H](CO)[C@@H](OP(=O)(O)O)[C@@H]2O)c(N)n1,50%
3,N=c1ccn2c(n1)O[C@@H]1[C@H](OP(=O)(O)O)[C@@H](CO)O[C@H]12,40%

# System: L1210
# Assay: Antitumor activity against mouse L1210 cells allografted in BDF/1 mouse assessed as mouse survival at 600 mg/kg, ip qd treated 24 hrs after tumor implantation relative to control
# Type: functional
# Details: route intraperitoneal
# Summary of the method: (§2)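 Female BDF1 mice, 6–8 per group, were inoculated ip with 1×10^5 viable L1210 cells. Drug was given ip once daily on days 1–5, starting 24 h after implant, in freshly prepared isotonic sterile saline. Controls received 0.2 mL saline. Read-outs were survivors (cures) and T/C, with survivors excluded from T/C. P values came from the Wilcoxon nonparametric method.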
row,SMILES,Survival
1,N=c1ccn([C@@H]2O[C@H](CO)[C@@H](OP(=O)(O)O)[C@@H]2O)c(N)n1,22.5 days
2,N=c1ccn2c(n1)O[C@@H]1[C@H](OP(=O)(O)O)[C@@H](CO)O[C@H]12,17.5 days
3,N=c1ccn2c(n1)O[C@@H]1[C@H](O)[C@@H](CO)O[C@H]12,24 days

# System: L1210
# Assay: Antitumor activity against mouse L1210 cells allografted in BDF/1 mouse assessed as tumor weight reduction on day 5 at 400 mg/kg, ip qd treated 24 hrs after tumor implantation relative to control
# Type: functional, organism-based
# Set-up: dose 400 mg/kg
# Details: not given
row,SMILES,inhibition
1,N=c1ccn([C@@H]2O[C@H](CO)[C@@H](O)[C@@H]2O)c(N)n1,Active

# System: L1210
# Assay: Antitumor activity against mouse L1210 cells allografted in BDF/1 mouse assessed as tumor weight reduction on day 5 at 600 mg/kg, ip qd treated 24 hrs after tumor implantation relative to control
# Type: functional, organism-based
# Set-up: dose 600 mg/kg
# Details: not given
row,SMILES,inhibition
1,N=c1ccn([C@@H]2O[C@H](CO)[C@@H](OP(=O)(O)O)[C@@H]2O)c(N)n1,Active
2,N=c1ccn2c(n1)O[C@@H]1[C@H](OP(=O)(O)O)[C@@H](CO)O[C@H]12,Active
3,N=c1ccn2c(n1)O[C@@H]1[C@H](O)[C@@H](CO)O[C@H]12,Active

# System: KB
# Assay: Antiviral activity against rhinovirus type 13 infected in human KB cells assessed as inhibition of virus-induced cytopathic effect after 72 hrs by microscopically
# Type: functional, cell-based
# Details: Human rhinovirus A13
# Summary of the method: (§3)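 KB monolayers (18-24 h) were exposed to about 320 CCID50 of virus, with compound added within 15 min. CPE (0-4) and cytotoxicity were scored microscopically after 72 h at 37 °C. Virus rating was the summed (virus control − treated) CPE across drug levels, halved at partially toxic levels. Ratings: 0.5 slight/none, 0.5-0.9 moderate, 1.0 marked.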
row,SMILES,inhibition
1,Nc1ccn([C@@H]2O[C@H](CO)[C@@H](OP(=O)(O)O)[C@@H]2O)c(=O)n1,Active
2,N=c1nc(N)n([C@@H]2O[C@H](CO)[C@@H](OP(=O)(O)O)[C@@H]2O)cc1F,inactive
3,N=c1ccn([C@@H]2O[C@H](CO)[C@@H](OP(=O)(O)O)[C@@H]2O)c(N)n1,inactive
4,N=c1ccn2c(n1)O[C@@H]1[C@H](OP(=O)(O)O)[C@@H](CO)O[C@H]12,Active

# System: L1210
# Assay: Antitumor activity against mouse L1210 cells allografted in BDF/1 mouse assessed as mouse survival at 400 mg/kg, ip qd treated 24 hrs after tumor implantation relative to control
# Type: functional
# Details: route intraperitoneal
# Summary of the method: as §2
row,SMILES,Survival
1,N=c1ccn([C@@H]2O[C@H](CO)[C@@H](O)[C@@H]2O)c(N)n1,60 days

# System: Human alphaherpesvirus 1
# Assay: Antiviral activity against Herpes simplex virus type 1 infected in human KB cells assessed as inhibition of virus-induced cytopathic effect after 72 hrs by microscopically
# Type: functional, organism-based
# Details: not given
# Summary of the method: as §3
row,SMILES,inhibition
1,N=c1nc2n(cc1F)[C@@H]1O[C@H](CO)[C@@H](OP(=O)(O)O)[C@H]1O2,Active
2,Nc1ccn([C@@H]2O[C@H](CO)[C@@H](O)[C@@H]2O)c(=O)n1 [CYTARABINE],Active
3,Nc1ccn([C@@H]2O[C@H](CO)[C@@H](OP(=O)(O)O)[C@@H]2O)c(=O)n1,Active
4,N=c1nc(N)n([C@@H]2O[C@H](CO)[C@@H](OP(=O)(O)O)[C@@H]2O)cc1F,Active
5,N=c1ccn([C@@H]2O[C@H](CO)[C@@H](OP(=O)(O)O)[C@@H]2O)c(N)n1,Active
6,N=c1ccn2c(n1)O[C@@H]1[C@H](OP(=O)(O)O)[C@@H](CO)O[C@H]12,Active
7,N=c1ccn([C@@H]2O[C@H](CO)[C@@H](O)[C@@H]2O)c(N)n1,Active

# System: L1210
# Assay: Antitumor activity against mouse L1210 cells allografted in BDF/1 mouse assessed as […] at 600 mg/kg, ip qd treated 24 hrs after tumor implantation relative to control
# Type: functional
# Details: route intraperitoneal
# Summary of the method: as §2
row,SMILES,T/C
1,N=c1ccn([C@@H]2O[C@H](CO)[C@@H](OP(=O)(O)O)[C@@H]2O)c(N)n1,2.44
2,N=c1ccn2c(n1)O[C@@H]1[C@H](OP(=O)(O)O)[C@@H](CO)O[C@H]12,2.07
3,N=c1ccn2c(n1)O[C@@H]1[C@H](O)[C@@H](CO)O[C@H]12,2.81

# System: L1210
# Assay: Antitumor activity against mouse L1210 cells allografted DBA/2 mouse assessed as increase in life span
# Type: functional
# Details: not given
row,SMILES,Activity
1,N=c1nc2n(cc1F)[C@@H]1O[C@H](CO)[C@@H](O)[C@H]1O2,80%

# System: L1210
# Assay: Antitumor activity against mouse L1210 cells allografted in BDF/1 mouse assessed as increase in life span at 600 mg/kg, ip qd treated 24 hrs after tumor implantation relative to control
# Type: functional
# Details: route intraperitoneal
# Summary of the method: as §2
row,SMILES,Activity
1,N=c1ccn([C@@H]2O[C@H](CO)[C@@H](OP(=O)(O)O)[C@@H]2O)c(N)n1,144%

# System: KB
# Assay: Antiviral activity against Myxoma virus infected in human KB cells assessed as inhibition of virus-induced cytopathic effect after 72 hrs by microscopically
# Type: functional, cell-based
# Details: not given
# Summary of the method: as §3
row,SMILES,inhibition
1,Nc1ccn([C@@H]2O[C@H](CO)[C@@H](O)[C@@H]2O)c(=O)n1 [CYTARABINE],Active
2,Nc1ccn([C@@H]2O[C@H](CO)[C@@H](OP(=O)(O)O)[C@@H]2O)c(=O)n1,Active
3,N=c1nc(N)n([C@@H]2O[C@H](CO)[C@@H](OP(=O)(O)O)[C@@H]2O)cc1F,Active
4,N=c1ccn([C@@H]2O[C@H](CO)[C@@H](OP(=O)(O)O)[C@@H]2O)c(N)n1,Active
5,N=c1ccn2c(n1)O[C@@H]1[C@H](OP(=O)(O)O)[C@@H](CO)O[C@H]12,Active
6,N=c1ccn([C@@H]2O[C@H](CO)[C@@H](O)[C@@H]2O)c(N)n1,Active

# System: L1210
# Assay: Antitumor activity against mouse L1210 cells allografted in BDF/1 mouse assessed as mouse survival upto 60 days at 600 mg/kg, ip qd treated 24 hrs after tumor implantation relative to control
# Type: functional
# Details: not given
# Summary of the method: as §2
row,SMILES,Activity
1,N=c1ccn2c(n1)O[C@@H]1[C@H](OP(=O)(O)O)[C@@H](CO)O[C@H]12,inactive
2,N=c1ccn2c(n1)O[C@@H]1[C@H](O)[C@@H](CO)O[C@H]12,inactive

# Same assay, conditions: route intraperitoneal
row,SMILES,survival at 600 mg/kg
1,N=c1ccn([C@@H]2O[C@H](CO)[C@@H](OP(=O)(O)O)[C@@H]2O)c(N)n1,33%

# System: L1210
# Assay: Antitumor activity against mouse L1210 cells allografted in BDF/1 mouse assessed as mouse survival upto 60 days at 400 mg/kg, ip qd treated 24 hrs after tumor implantation relative to control
# Type: functional, organism-based
# Set-up: dose 400 mg/kg
# Details: not given
# Summary of the method: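 BDF1 female mice, six to eight per group, inoculated ip with 1×10^5 viable L1210 cells. Drug was given ip once daily on days 1-5, starting 24 h after implant, in freshly prepared isotonic sterile saline. Controls received 0.2 mL saline. Read-out was survivors (cures) and T/C excluding survivors. P was derived by the Wilcoxon nonparametric method.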
row,SMILES,Activity
1,N=c1ccn([C@@H]2O[C@H](CO)[C@@H](O)[C@@H]2O)c(N)n1,Active

# System: Vaccinia virus
# Assay: Antiviral activity against Vaccinia virus infected in human KB cells assessed as inhibition of virus-induced cytopathic effect after 72 hrs by microscopically
# Type: functional, organism-based
# Details: Orthopoxvirus vaccinia
row,SMILES,inhibition
1,Nc1ccn([C@@H]2O[C@H](CO)[C@@H](O)[C@@H]2O)c(=O)n1 [CYTARABINE],Active
2,Nc1ccn([C@@H]2O[C@H](CO)[C@@H](OP(=O)(O)O)[C@@H]2O)c(=O)n1,Active
3,N=c1nc(N)n([C@@H]2O[C@H](CO)[C@@H](OP(=O)(O)O)[C@@H]2O)cc1F,Active
4,N=c1ccn([C@@H]2O[C@H](CO)[C@@H](OP(=O)(O)O)[C@@H]2O)c(N)n1,Active
5,N=c1ccn2c(n1)O[C@@H]1[C@H](OP(=O)(O)O)[C@@H](CO)O[C@H]12,Active
6,N=c1ccn([C@@H]2O[C@H](CO)[C@@H](O)[C@@H]2O)c(N)n1,Active

# System: Human alphaherpesvirus 1
# Assay: Antiviral activity against Herpes simplex virus type 1 infected in Swiss albino mouse assessed as increase in mouse survival at 0.033 mg/kg, ic single dose after 6 hrs of infection relative to control
# Type: functional
# Details: Human alphaherpesvirus 1, 6 h
# Summary of the method: as §1
row,SMILES,survival at 0.033 mg/kg
1,Nc1ccn([C@@H]2O[C@H](CO)[C@@H](O)[C@@H]2O)c(=O)n1 [CYTARABINE],0%
2,N=c1ccn([C@@H]2O[C@H](CO)[C@@H](OP(=O)(O)O)[C@@H]2O)c(N)n1,0%
3,N=c1ccn2c(n1)O[C@@H]1[C@H](OP(=O)(O)O)[C@@H](CO)O[C@H]12,0%

# System: Suid alphaherpesvirus 1
# Assay: Antiviral activity against Pseudorabies virus infected in human KB cells assessed as inhibition of virus-induced cytopathic effect after 72 hrs by microscopically
# Type: functional, organism-based
# Details: not given
row,SMILES,inhibition
1,Nc1ccn([C@@H]2O[C@H](CO)[C@@H](O)[C@@H]2O)c(=O)n1 [CYTARABINE],Active
2,Nc1ccn([C@@H]2O[C@H](CO)[C@@H](OP(=O)(O)O)[C@@H]2O)c(=O)n1,Active
3,N=c1nc(N)n([C@@H]2O[C@H](CO)[C@@H](OP(=O)(O)O)[C@@H]2O)cc1F,Active
4,N=c1ccn([C@@H]2O[C@H](CO)[C@@H](OP(=O)(O)O)[C@@H]2O)c(N)n1,Active
5,N=c1ccn2c(n1)O[C@@H]1[C@H](OP(=O)(O)O)[C@@H](CO)O[C@H]12,Active
6,N=c1ccn([C@@H]2O[C@H](CO)[C@@H](O)[C@@H]2O)c(N)n1,Active
